What was measured:
DMS-273 [1] = experiment: cytotoxicity against small cell lung cancer subpanel (DMS 273); Experiment 2; type: functional; settings: Homo sapiens
Method in brief: (§1)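 NCI 60 human tumour cell line screen. Compound dissolved in DMSO and tested at five concentrations (10^-4–10^-8 M). Growth followed over time as percent growth, with zero-time population set to zero. Value is log10 GI50, the log molar concentration giving 50% growth inhibition. Experiment 1 and Experiment 2 are separate runs.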

CCRF-CEM [2] = experiment: cytotoxicity against leukemia subpanel (CCRF-CEM); Experiment 1; type: functional; settings: Homo sapiens; method in brief: as §1
K562 [3] = experiment: cytotoxicity against leukemia subpanel (K562); Experiment 1; type: functional; settings: Homo sapiens; method in brief: as §1
DMS-114 [4] = experiment: cytotoxicity against small cell lung cancer subpanel (DMS 114); Experiment 1; type: functional; settings: Homo sapiens; method in brief: as §1
Mus musculus [5] = experiment: Percentage increased life span against L1210 leukemia cells in mice;(1.08 mmol/kg dosage); type: functional
Method in brief: (§2)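 CDF1 mice (17–18 g) inoculated with L1210 lymphoid leukaemia cells per NIH protocol 1.100. A single 1.08 mmol/kg dose was given 24 h after inoculation. %ILS = (treated/control − 1) × 100 on survival times, with vehicle-treated mice as controls. Survivors beyond 30 days were counted separately.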

SR [6] = experiment: cytotoxicity against leukemia subpanel (SR); Experiment 1; type: functional; settings: Homo sapiens; method in brief: as §1
SR [7] = experiment: cytotoxicity against leukemia subpanel (SR); Experiment 2; type: functional; settings: Homo sapiens; method in brief: as §1
RPMI-8226 [8] = experiment: cytotoxicity against leukemia subpanel (RPMI-8226); Experiment 2; type: functional; settings: Homo sapiens; method in brief: as §1
RPMI-8226 [9] = experiment: cytotoxicity against leukemia subpanel (RPMI-8226); Experiment 1; type: functional; settings: Homo sapiens; method in brief: as §1
MOLT-4 [10] = experiment: cytotoxicity against leukemia subpanel (MOLT-4); Experiment 2; type: functional; settings: Homo sapiens; method in brief: as §1
HL-60 [11] = experiment: cytotoxicity against leukemia subpanel (HL-60 (TB)); Experiment 1; type: functional; settings: Homo sapiens; method in brief: as §1
DMS-114 [12] = experiment: cytotoxicity against small cell lung cancer subpanel (DMS 114); Experiment 2; type: functional; settings: Homo sapiens; method in brief: as §1
[13] = MGDH represents the selectivity or relative sensitivity of the tumor cell panel to the drug.; Experiment 2; type: functional
Method in brief: (§3)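 NCI 60-line screen, DMSO solutions at five concentrations (10^-4–10^-8 M). Log10 GI50 was found per line. MG MID is the calculated mean over all panels. Sensitivity is expressed as the log-scale difference of a line or subpanel from that mean. Experiment 1 and Experiment 2 are separate runs.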

K562 [14] = experiment: cytotoxicity against leukemia subpanel (K562); Experiment 2; type: functional; settings: Homo sapiens; method in brief: as §1
HL-60 [15] = experiment: cytotoxicity against leukemia subpanel (HL-60 (TB)); Experiment 2; type: functional; settings: Homo sapiens; method in brief: as §1
CCRF-CEM [16] = experiment: cytotoxicity against leukemia subpanel (CCRF-CEM); Experiment 2; type: functional; settings: Homo sapiens; method in brief: as §1
DMS-273 [17] = experiment: cytotoxicity against small cell lung cancer subpanel (DMS 273); Experiment 1; type: functional; settings: Homo sapiens; method in brief: as §1
[18] = MGDH represents the selectivity or relative sensitivity of the tumor cell panel to the drug.; Experiment 1; type: functional; method in brief: as §3
MOLT-4 [19] = experiment: cytotoxicity against leukemia subpanel (MOLT-4); Experiment 1; type: functional; settings: Homo sapiens; method in brief: as §1
Mus musculus [20] = experiment: Percentage increased life span against L1210 leukemia cells in mice (1.08 mmol/kg dosage); Toxic; type: toxicity, organism-based; method in brief: as §2

Structure (SMILES) | GI50 (DMS-273 [1]) | GI50 (CCRF-CEM [2]) | GI50 (K562 [3]) | GI50 (DMS-114 [4]) | ILS (Mus musculus [5]) | GI50 (SR [6]) | GI50 (SR [7]) | GI50 (RPMI-8226 [8]) | GI50 (RPMI-8226 [9]) | GI50 (MOLT-4 [10]) | GI50 (HL-60 [11]) | GI50 (DMS-114 [12]) | MGDH GI50 [13] | GI50 (K562 [14]) | GI50 (HL-60 [15]) | GI50 (CCRF-CEM [16]) | GI50 (DMS-273 [17]) | MGDH GI50 [18] | GI50 (MOLT-4 [19]) | ILS (Mus musculus [20])
CCN(CC)C(=S)SC1CCOP(=O)(N(CCCl)CCCl)N1C (stereo unspecified) | 380 nM | 31.6 nM | 52.5 nM | 170 nM | >92% | 37.1 nM | 389 nM | 398 nM | 331 nM | 69.2 nM | 31.6 nM | 209 nM | 87.78 | 87.1 nM | 288 nM | 39.8 nM | 120 nM | 69.72 | 49 nM | 
CN1C(OO)CCOP1(=O)N(CCCl)CCCl (stereo unspecified) |  |  |  |  |  |  |  |  |  |  |  |  |  |  |  |  |  |  |  | Toxic
O=P1(N(CCCl)CCCl)NCCCO1 (stereo unspecified) [CYCLOPHOSPHAMIDE ANHYDROUS] |  |  |  |  | >187% |  |  |  |  |  |  |  |  |  |  |  |  |  |  | 

Source: ChEMBL document CHEMBL1128257, “Chemically stable N-methyl-4-(alkylthio)cyclophosphamide derivatives as prodrugs of 4-hydroxycyclophosphamide” (J Med Chem, 1995)
